# System: Escherichia coli
# Test: Antibacterial activity against extended-spectrum beta-lactamase-producing Escherichia coli isolate 12-4
# Assay type: functional
# Summary of the method: (§1)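 MIC determined in vitro by a standard technique and defined as the lowest compound concentration giving complete inhibition of bacterial growth. The Gram-positive and Gram-negative panels were tested alongside gemifloxacin, levofloxacin and ciprofloxacin reference drugs.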
row,Compound,MIC
1,CNC1CCN(c2nc3c(cc2F)c(=O)c(C(=O)O)cn3C2CC2)C/C1=N\OC (stereo unspecified),16 µg/mL

# System: Escherichia coli
# Test: Antibacterial activity against extended-spectrum beta-lactamase-producing Escherichia coli isolate 12-2
# Assay type: functional
# Summary of the method: as §1
row,Compound,MIC
1,CNC1CCN(c2nc3c(cc2F)c(=O)c(C(=O)O)cn3C2CC2)C/C1=N\OC (stereo unspecified),> 128 µg/mL

# System: Escherichia coli
# Test: Antibacterial activity against extended-spectrum beta-lactamase-producing Escherichia coli isolate 12-1
# Assay type: functional
# Summary of the method: as §1
row,Compound,MIC
1,CNC1CCN(c2nc3c(cc2F)c(=O)c(C(=O)O)cn3C2CC2)C/C1=N\OC (stereo unspecified),> 128 µg/mL

# System: Escherichia coli
# Test: Antibacterial activity against Escherichia coli isolate 12-5
# Assay type: functional
# Summary of the method: as §1
row,Compound,MIC
1,CNC1CCN(c2nc3c(cc2F)c(=O)c(C(=O)O)cn3C2CC2)C/C1=N\OC (stereo unspecified),> 128 µg/mL

# System: Escherichia coli
# Test: Antibacterial activity against Escherichia coli isolate 12-4
# Assay type: functional
# Summary of the method: as §1
row,Compound,MIC
1,CNC1CCN(c2nc3c(cc2F)c(=O)c(C(=O)O)cn3C2CC2)C/C1=N\OC (stereo unspecified),> 128 µg/mL

# System: Escherichia coli
# Test: Antibacterial activity against Escherichia coli isolate 12-1
# Assay type: functional
# Summary of the method: as §1
row,Compound,MIC
1,CNC1CCN(c2nc3c(cc2F)c(=O)c(C(=O)O)cn3C2CC2)C/C1=N\OC (stereo unspecified),4 µg/mL

# System: Escherichia coli
# Test: Antibacterial activity against Escherichia coli ATCC 25922
# Assay type: functional
# Summary of the method: as §1
row,Compound,MIC
1,CNC1CCN(c2nc3c(cc2F)c(=O)c(C(=O)O)cn3C2CC2)C/C1=N\OC (stereo unspecified),0.125 µg/mL

# System: Streptococcus pneumoniae
# Test: Antibacterial activity against Streptococcus pneumoniae isolate 12-5
# Assay type: functional
# Summary of the method: as §1
row,Compound,MIC
1,CNC1CCN(c2nc3c(cc2F)c(=O)c(C(=O)O)cn3C2CC2)C/C1=N\OC (stereo unspecified),0.5 µg/mL

# System: Streptococcus pneumoniae
# Test: Antibacterial activity against Streptococcus pneumoniae isolate 12-2
# Assay type: functional
# Summary of the method: as §1
row,Compound,MIC
1,CNC1CCN(c2nc3c(cc2F)c(=O)c(C(=O)O)cn3C2CC2)C/C1=N\OC (stereo unspecified),0.5 µg/mL

# System: Staphylococcus epidermidis
# Test: Antibacterial activity against methicillin-resistant Staphylococcus epidermidis isolate 12-35
# Assay type: functional
# Summary of the method: (§2)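 MIC determined in vitro by standard techniques, defined as the lowest compound concentration giving complete inhibition of bacterial growth. Gemifloxacin, levofloxacin and ciprofloxacin were tested alongside as reference drugs.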
row,Compound,MIC
1,CNC1CCN(c2nc3c(cc2F)c(=O)c(C(=O)O)cn3C2CC2)C/C1=N\OC (stereo unspecified),0.25 µg/mL

# System: Staphylococcus epidermidis
# Test: Antibacterial activity against methicillin-resistant Staphylococcus epidermidis isolate 12-33
# Assay type: functional
# Summary of the method: as §2
row,Compound,MIC
1,CNC1CCN(c2nc3c(cc2F)c(=O)c(C(=O)O)cn3C2CC2)C/C1=N\OC (stereo unspecified),0.06 µg/mL

# System: Staphylococcus epidermidis
# Test: Antibacterial activity against methicillin-resistant Staphylococcus epidermidis isolate 12-5
# Assay type: functional
# Summary of the method: as §2
row,Compound,MIC
1,CNC1CCN(c2nc3c(cc2F)c(=O)c(C(=O)O)cn3C2CC2)C/C1=N\OC (stereo unspecified),0.25 µg/mL

# System: Staphylococcus epidermidis
# Test: Antibacterial activity against methicillin-sensitive Staphylococcus epidermidis isolate 12-3
# Assay type: functional
# Summary of the method: as §1
row,Compound,MIC
1,CNC1CCN(c2nc3c(cc2F)c(=O)c(C(=O)O)cn3C2CC2)C/C1=N\OC (stereo unspecified),0.5 µg/mL

# System: Staphylococcus epidermidis
# Test: Antibacterial activity against methicillin-sensitive Staphylococcus epidermidis isolate 12-2
# Assay type: functional
# Summary of the method: as §1
row,Compound,MIC
1,CNC1CCN(c2nc3c(cc2F)c(=O)c(C(=O)O)cn3C2CC2)C/C1=N\OC (stereo unspecified),2 µg/mL

# System: Staphylococcus epidermidis
# Test: Antibacterial activity against methicillin-sensitive Staphylococcus epidermidis isolate 12-1
# Assay type: functional
# Summary of the method: as §1
row,Compound,MIC
1,CNC1CCN(c2nc3c(cc2F)c(=O)c(C(=O)O)cn3C2CC2)C/C1=N\OC (stereo unspecified),0.5 µg/mL

# System: Staphylococcus aureus
# Test: Antibacterial activity against methicillin-resistant Staphylococcus aureus isolate 12-15
# Assay type: functional
# Summary of the method: as §2
row,Compound,MIC
1,CNC1CCN(c2nc3c(cc2F)c(=O)c(C(=O)O)cn3C2CC2)C/C1=N\OC (stereo unspecified),1 µg/mL

# System: Staphylococcus aureus
# Test: Antibacterial activity against methicillin-resistant Staphylococcus aureus isolate 12-13
# Assay type: functional
# Summary of the method: as §2
row,Compound,MIC
1,CNC1CCN(c2nc3c(cc2F)c(=O)c(C(=O)O)cn3C2CC2)C/C1=N\OC (stereo unspecified),1 µg/mL

# System: Staphylococcus aureus
# Test: Antibacterial activity against methicillin-resistant Staphylococcus aureus isolate 12-3
# Assay type: functional
# Summary of the method: as §2
row,Compound,MIC
1,CNC1CCN(c2nc3c(cc2F)c(=O)c(C(=O)O)cn3C2CC2)C/C1=N\OC (stereo unspecified),1 µg/mL

# System: Staphylococcus aureus
# Test: Antibacterial activity against methicillin-sensitive Staphylococcus aureus isolate 12-10
# Assay type: functional
# Summary of the method: as §1
row,Compound,MIC
1,CNC1CCN(c2nc3c(cc2F)c(=O)c(C(=O)O)cn3C2CC2)C/C1=N\OC (stereo unspecified),0.25 µg/mL

# System: Staphylococcus aureus
# Test: Antibacterial activity against methicillin-sensitive Staphylococcus aureus isolate 12-7
# Assay type: functional
# Summary of the method: as §1
row,Compound,MIC
1,CNC1CCN(c2nc3c(cc2F)c(=O)c(C(=O)O)cn3C2CC2)C/C1=N\OC (stereo unspecified),0.5 µg/mL

# System: Staphylococcus aureus
# Test: Antibacterial activity against methicillin-sensitive Staphylococcus aureus isolate 12-6
# Assay type: functional
# Summary of the method: as §1
row,Compound,MIC
1,CNC1CCN(c2nc3c(cc2F)c(=O)c(C(=O)O)cn3C2CC2)C/C1=N\OC (stereo unspecified),0.25 µg/mL

# System: Staphylococcus aureus
# Test: Antibacterial activity against Staphylococcus aureus […]
# Assay type: functional
# Summary of the method: as §1
row,Compound,MIC
1,CNC1CCN(c2nc3c(cc2F)c(=O)c(C(=O)O)cn3C2CC2)C/C1=N\OC (stereo unspecified),0.5 µg/mL

# System: Pseudomonas aeruginosa
# Test: Antibacterial activity against Pseudomonas aeruginosa isolate 12-2
# Assay type: functional
# Summary of the method: as §1
row,Compound,MIC
1,CNC1CCN(c2nc3c(cc2F)c(=O)c(C(=O)O)cn3C2CC2)C/C1=N\OC (stereo unspecified),16 µg/mL

# System: Pseudomonas aeruginosa
# Test: Antibacterial activity against Pseudomonas aeruginosa isolate 12-1
# Assay type: functional
# Summary of the method: as §1
row,Compound,MIC
1,CNC1CCN(c2nc3c(cc2F)c(=O)c(C(=O)O)cn3C2CC2)C/C1=N\OC (stereo unspecified),16 µg/mL

# System: Pseudomonas aeruginosa
# Test: Antibacterial activity against Pseudomonas aeruginosa ATCC 27853
# Assay type: functional
# Summary of the method: as §1
row,Compound,MIC
1,CNC1CCN(c2nc3c(cc2F)c(=O)c(C(=O)O)cn3C2CC2)C/C1=N\OC (stereo unspecified),2 µg/mL

# System: Klebsiella pneumoniae
# Test: Antibacterial activity against extended-spectrum beta-lactamase-producing Klebsiella pneumoniae isolate 12-4
# Assay type: functional
# Summary of the method: as §1
row,Compound,MIC
1,CNC1CCN(c2nc3c(cc2F)c(=O)c(C(=O)O)cn3C2CC2)C/C1=N\OC (stereo unspecified),0.125 µg/mL

# System: Klebsiella pneumoniae
# Test: Antibacterial activity against extended-spectrum beta-lactamase-producing Klebsiella pneumoniae isolate 12-2
# Assay type: functional
# Summary of the method: as §1
row,Compound,MIC
1,CNC1CCN(c2nc3c(cc2F)c(=O)c(C(=O)O)cn3C2CC2)C/C1=N\OC (stereo unspecified),16 µg/mL

# System: Klebsiella pneumoniae
# Test: Antibacterial activity against extended-spectrum beta-lactamase-producing Klebsiella pneumoniae isolate 12-1
# Assay type: functional
# Summary of the method: as §1
row,Compound,MIC
1,CNC1CCN(c2nc3c(cc2F)c(=O)c(C(=O)O)cn3C2CC2)C/C1=N\OC (stereo unspecified),16 µg/mL

# System: Klebsiella pneumoniae
# Test: Antibacterial activity against Klebsiella pneumoniae isolate 12-4
# Assay type: functional
# Summary of the method: as §1
row,Compound,MIC
1,CNC1CCN(c2nc3c(cc2F)c(=O)c(C(=O)O)cn3C2CC2)C/C1=N\OC (stereo unspecified),0.125 µg/mL

# System: Klebsiella pneumoniae
# Test: Antibacterial activity against Klebsiella pneumoniae isolate 12-2
# Assay type: functional
# Summary of the method: as §1
row,Compound,MIC
1,CNC1CCN(c2nc3c(cc2F)c(=O)c(C(=O)O)cn3C2CC2)C/C1=N\OC (stereo unspecified),0.5 µg/mL

# System: Klebsiella pneumoniae
# Test: Antibacterial activity against Klebsiella pneumoniae isolate 12-1
# Assay type: functional
# Summary of the method: as §1
row,Compound,MIC
1,CNC1CCN(c2nc3c(cc2F)c(=O)c(C(=O)O)cn3C2CC2)C/C1=N\OC (stereo unspecified),0.5 µg/mL

# Reference: ChEMBL document CHEMBL2331542, “Synthesis and in vitro antibacterial activity of quinolone/naphthyridone derivatives containing 3-alkoxyimino-4-(methyl)aminopiperidine scaffolds” (2013)
